pIC50: −log10 of the molar value.
Legend:
[1] = Ratio of IC50 of DB to that of NADH oxidase
Summary of the method: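 Ratio of two IC50 values measured on NADH-activated beef heart submitochondrial particles (0.28 nM complex I, 22 °C, pH 7.4 phosphate/EDTA). The numerator IC50 comes from NADH:decylubiquinone oxidoreductase (75 µM NADH, 30 µM DB, plus antimycin and cyanide). The denominator IC50 comes from aerobic NADH oxidase (75 µM NADH, no added quinone). Both activities were read at 340 nm.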

[2] = target: Mitochondrial complex I; NADH oxidoreductase (Bos taurus) (UniProt P25708+P52505); assay: Relative potency of inhibition of NADH oxidase (IC50); 4-dehydroxy-4-hydroxylimonorolliniastatin-1 as standard; type: protein-complex assay
Summary of the method: (§1)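 Derived value: the compound's NADH oxidase IC50 expressed relative to that of the reference acetogenin. The oxidase assay used NADH-activated beef heart submitochondrial particles (0.28 nM complex I) oxidising 75 µM NADH aerobically without added quinone, at 22 °C and pH 7.4. Inhibitor was added stepwise with 5 min incubations on ice, and NADH decrease was followed at 340 nm.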

[3] = target: Mitochondrial complex I; NADH oxidoreductase (Bos taurus, UniProt P25708+P52505); assay: Inhibition of NADH oxidase activity.; type: protein-complex assay
Summary of the method: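 Beef-heart submitochondrial particles (sonicated frozen-thawed mitochondria), preactivated with 300 µM NADH, assayed at 22 °C in 50 mM potassium phosphate pH 7.4, 1 mM EDTA (0.28 nM complex I). Aerobic oxidation of 75 µM NADH with no added quinone, followed at 340 nm. Ethanolic compound added cumulatively, 5 min on ice per step, ethanol ≤2%. IC50 is the final concentration giving 50% inhibition.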

[4] = Percent of relative potency by NADH oxidase assay; summary of the method: as §1
[5] = Inhibition of NADH decylubiquinone (DB) oxidoreductase activity.; parameters: species or system Bos taurus
Summary of the method: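 Beef heart submitochondrial particles from sonicated frozen-thawed mitochondria, NADH-activated (300 µM) at 0.5 mg·mL⁻¹. Assay at 22 °C in 50 mM K phosphate pH 7.4, 1 mM EDTA, 0.28 nM complex I, with 75 µM NADH, 30 µM decylubiquinone, 2 µM antimycin and 2 mM KCN. Inhibitor titrated as ethanolic additions (5 min on ice each). NADH loss read at 340 nm; IC50 taken at 50% inhibition.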

Mitochondrial complex I; NADH oxidoreductase, sequence (P25708 21-464 limits assumed, other chains not shown): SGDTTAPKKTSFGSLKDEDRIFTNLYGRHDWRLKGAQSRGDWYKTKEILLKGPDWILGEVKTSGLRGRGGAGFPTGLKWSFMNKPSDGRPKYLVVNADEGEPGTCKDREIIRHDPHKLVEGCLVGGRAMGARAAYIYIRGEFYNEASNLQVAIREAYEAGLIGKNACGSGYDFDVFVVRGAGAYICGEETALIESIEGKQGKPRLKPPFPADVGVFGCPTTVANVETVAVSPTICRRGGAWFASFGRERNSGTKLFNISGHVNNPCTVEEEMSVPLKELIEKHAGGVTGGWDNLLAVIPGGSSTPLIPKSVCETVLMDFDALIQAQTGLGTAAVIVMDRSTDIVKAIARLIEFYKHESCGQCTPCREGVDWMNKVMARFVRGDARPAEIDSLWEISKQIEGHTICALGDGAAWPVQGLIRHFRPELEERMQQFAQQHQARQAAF

Structure (SMILES) | Ratio [1] | Relative potency [2] | pIC50 [3] | Relative potency [4] | pIC50 [5]
CCCCCC/C(CCC[C@H](O)[C@H]1CC[C@H]([C@H]2CC[C@H]([C@H](O)CCCCCCCCCCCCC3=C[C@H](C)OC3=O)O2)O1)=N\O | 1.2 | 3 | 9.13 | 33.8 | 9.05
CCCCCC[C@H](O)CCC[C@H](O)[C@H]1CC[C@H]([C@H]2CC[C@H]([C@H](O)CCCCCCCCCCCCC3=C[C@H](C)OC3=O)O2)O1 [SQUAMOCIN] | 1.3 | 2.4 | 9.23 | 42.3 | 9.11
CCCCCC[C@H](CCC[C@@H](N=[N+]=[N-])[C@H]1CC[C@H]([C@H]2CC[C@H]([C@H](CCCCCCCCCCCCC3=C[C@H](C)OC3=O)N=[N+]=[N-])O2)O1)N=[N+]=[N-] | 17 | 72 | 7.74 |  | 6.50
CCCCCCCCCC[C@H](O)[C@H]1CC[C@H]([C@H]2CC[C@H]([C@H](O)CCCCC(O)CCCCCCCC3=C[C@H](C)OC3=O)O2)O1 (stereo partly specified) | 2 | 3.8 | 9.02 | 26.3 | 8.72
CCCCCCC(=O)CCC[C@H](O)[C@H]1CC[C@H]([C@H]2CC[C@H]([C@H](O)CCCCCCCCCCCCC3=C[C@H](C)OC3=O)O2)O1 | 1.9 | 2.6 | 9.19 | 38.5 | 8.89
CCCCCCCCCCC(=O)[C@H]1CC[C@@H]([C@@H]2CC[C@H]([C@H](O)CCCCCCCCCCC(=O)CC3=C[C@H](C)OC3=O)O2)O1 | 1.8 | 1.4 | 9.47 | 73.5 | 9.22
CCCCCCCCCC[C@H](O)[C@H]1CC[C@@H]([C@@H]2CC[C@H]([C@H](O)CCCCCCCCCCC(=O)CC3=C[C@H](C)OC3=O)O2)O1 | 1.1 | 1.7 | 9.38 | 59.5 | 9.35
CCCCCCCCCC[C@H](OC(C)=O)[C@H]1CC[C@@H]([C@@H]2CC[C@H]([C@@H](CCCCCCCCCC[C@H](CC3=C[C@H](C)OC3=O)OC(C)=O)OC(C)=O)O2)O1 | 1300 | 5.8 | 8.84 |  | 5.72
CCCCCCCCCC[C@H](O)[C@H]1CC[C@H]([C@H]2CC[C@H]([C@H](O)CCCCC(=O)CCCCCCCC3=C[C@H](C)OC3=O)O2)O1 [GUANACONE] | 1.4 | 6.1 | 8.82 |  | 8.68
CCCCCCCCCC[C@H](O)[C@H]1CC[C@@H]([C@@H]2CC[C@H]([C@H](O)CCCCCCCCCC/C(CC3=C[C@H](C)OC3=O)=N\O)O2)O1 | 1.1 | 1 | 9.60 | 100 | 9.54
CCCCCCCCCC[C@H](O)[C@H]1CC[C@@H]([C@@H]2CC[C@H]([C@H](O)CCCCCCCC[C@@H](O)CC3=C[C@H](C)OC3=O)O2)O1 | 2.5 | 1.3 | 9.48 | 75.8 | 9.08
CCCCCCCCCC[C@H](OS(C)(=O)=O)[C@H]1CC[C@@H]([C@@H]2CC[C@H]([C@@H](CCCCCCCCCC[C@H](CC3=C[C@H](C)OC3=O)OS(C)(=O)=O)OS(C)(=O)=O)O2)O1 | 260 |  | 8.77 | 6.7 | 6.36
CCCCC[C@H](O)CCCC[C@H](O)[C@H]1CC[C@H]([C@H]2CC[C@H]([C@H](O)CCCCCCCCCCCCC3=C[C@H](C)OC3=O)O2)O1 [MOTRILIN] | 2 | 1.6 | 9.39 | 61 | 9.09
CCCCCCCCCC[C@H](O)[C@H]1CC[C@H]([C@H]2CC[C@H]([C@H](O)CCCCCCCCCCCCC3=C[C@H](C)OC3=O)O2)O1 [BULLANIN] | 1.4 | 1.3 | 9.49 | 78.1 | 9.36
CCCCCC(CCCC[C@H](OC(C)=O)[C@H]1CC[C@H]([C@H]2CC[C@H]([C@@H](CCCCCCCCCCCCC3=C[C@H](C)OC3=O)OC(C)=O)O2)O1)OC(C)=O (stereo partly specified) | 118 | 8.4 | 8.68 |  | 6.61
CCCCCCCCCC[C@@H](O)[C@@H]1CC[C@@H]([C@@H]2CC[C@@H]([C@H](O)CCCCCCCCCC(O)CC3=CC(C)OC3=O)O2)O1 (stereo partly specified) [BULLATACIN] | 1.2 | 2 | 9.29 | 49 | 9.21
CCCCCC[C@@H](CCC[C@H](OS(C)(=O)=O)[C@H]1CC[C@H]([C@H]2CC[C@H]([C@@H](CCCCCCCCCCCCC3=C[C@H](C)OC3=O)OS(C)(=O)=O)O2)O1)OS(C)(=O)=O | 144 | 56 | 7.85 |  | 5.69
CCCCCCCCCC[C@H](O)[C@H]1CC[C@@H]([C@@H]2CC[C@H]([C@H](O)CCCCCCCCCC[C@@H](O)CC3=C[C@H](C)OC3=O)O2)O1 [rolliniastatin-1] | 1.2 | 2.4 | 9.22 | 41.7 | 9.13
CCCCCC(CCCC[C@H](OS(C)(=O)=O)[C@H]1CC[C@H]([C@H]2CC[C@H]([C@@H](CCCCCCCCCCCCC3=C[C@H](C)OC3=O)OS(C)(=O)=O)O2)O1)OS(C)(=O)=O (stereo partly specified) | 22 | 12 | 8.54 |  | 7.19
CCCCCCCCCC[C@H](O)[C@H]1CC[C@H]([C@H]2CC[C@H]([C@H](O)CCCC/C(CCCCCCCC3=C[C@H](C)OC3=O)=N\O)O2)O1 | 2 | 1.4 | 9.47 | 73.5 | 9.17
CCCCCCCCCC/C(=N\O)[C@H]1CC[C@@H]([C@@H]2CC[C@H]([C@H](O)CCCCCCCCCC/C(CC3=C[C@H](C)OC3=O)=N\O)O2)O1 | 1.1 | 1.4 | 9.47 | 73.5 | 9.41
CCCCCC[C@@H](CCC[C@H](OC(C)=O)[C@H]1CC[C@H]([C@H]2CC[C@H]([C@@H](CCCCCCCCCCCCC3=C[C@H](C)OC3=O)OC(C)=O)O2)O1)OC(C)=O | 587 | 20 | 8.30 |  | 5.53
CCCCCCCCCCC(=O)[C@H]1CC[C@H]([C@H]2CC[C@H](C(=O)CCCCC(=O)CCCCCCCC3=C[C@H](C)OC3=O)O2)O1 | 1.5 | 6.6 | 8.78 |  | 8.60

Reference: ChEMBL document CHEMBL1133548, “Semisynthesis of antitumoral acetogenins: SAR of functionalized alkyl-chain bis-tetrahydrofuranic acetogenins, specific inhibitors of mitochondrial complex I” (J Med Chem, 2000)
